Assay results taken from ChEMBL document CHEMBL1148639, “A novel series of potent and selective PDE5 inhibitors with potential for high and dose-independent oral bioavailability” (J Med Chem, 2006).
≈ marks a conversion by molar mass, not a printed value. Blank lines part the entries; values can stand above or below the molecule they belong to.

Experiments:
[1] = Selectivity for human PDE5 over canine retinal PDE6
How it was run: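 Ratio of IC50s for PDE5 from human corpus cavernosum and cone PDE6 from canine retina. PDE6 came from the 100 000g supernatant of retina homogenate, purified by anion exchange with a NaCl gradient. Activity was read by scintillation proximity assay with cGMP (3:1 unlabeled:3H) at about 1/3 Km, so IC50 = Ki. Buffer was 20 mM Tris-HCl pH 7.4, 5 mM MgCl2 and 1 mg/mL BSA. Incubation ran 30-60 min at 30 °C, keeping turnover below 30%. PDE5 curves spanned 1 nM-10 µM.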

[2] = Distribution coefficient, logD of the compound; assay type: physicochemical; conditions: octanol/water
[3] = target: T1, cGMP-specific 3',5'-cyclic phosphodiesterase (Homo sapiens, UniProt O76074)
[4] = Stability in dog liver microsome; assay type: ADME, Canis lupus familiaris; conditions: liver microsomes, read-out: Stability
[5] = Apparent permeability in human Caco-2 cell at 25 uM; assay type: ADME, cell-based
How it was run: (§1)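 Human Caco-2 monolayers were used. Papp = amount transported/(time × surface area × initial concentration). Compounds were tested at 25 µM unless stated otherwise. Efflux ratio = secretory flux ÷ absorptive flux.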

[6] = Ratio of secretory flux to absorptive flux in human Caco-2 cell; assay type: ADME, cell-based; how it was run: as §1
[7] = Solubility at pH 7.6; assay type: physicochemical; conditions: buffer
How it was run: (§2)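 Solid was removed by filtration (with filter-binding check) or double centrifugation. The pH of the soluble fraction was measured, and the solution was diluted in mobile phase and quantified by HPLC or MS. Bulk form was checked by microscopy.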

[8] = Half life in dog at 0.5 mg/kg; assay type: ADME, organism-based, Canis lupus familiaris; set-up: dose 0.5 mg/kg; conditions: in vivo
How it was run: (§3)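 Compound was given intravenously to dogs. Pharmacokinetic parameters, including plasma protein binding, are means of n = 2 animals.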

[9] = Volume of distribution in dog at 0.5 mg/kg; assay type: ADME, organism-based, Canis lupus familiaris; set-up: dose 0.5 mg/kg; conditions: in vivo, read-out: Vdss; how it was run: as §3
[10] = Clearance in dog at 0.5 mg/kg; assay type: ADME, organism-based, Canis lupus familiaris; set-up: dose 0.5 mg/kg; conditions: in vivo; how it was run: as §3
[11] = Plasma protein binding in dog at 0.5 mg/kg; assay type: ADME, organism-based, Canis lupus familiaris; set-up: dose 0.5 mg/kg; conditions: read-out: PPB (converted); how it was run: as §3
physchem = conditions: octanol/water, pH 7.4
[12] = Solubility at pH 7.4; assay type: physicochemical; conditions: buffer; how it was run: as §2
[13] = Oral bioavailability in dog at 0.5 mg/kg; assay type: ADME, organism-based, Canis lupus familiaris; conditions: in vivo
[14] = Tmax in dog at 0.5 mg/kg; assay type: ADME, organism-based, Canis lupus familiaris; set-up: dose 0.5 mg/kg; conditions: in vivo
[15] = target: T1, cGMP-specific 3',5'-cyclic phosphodiesterase; remark: listed apart in the source
[16] = Oral bioavailability in human; assay type: ADME, organism-based; conditions: in vivo
[17] = Solubility at pH 6.95; assay type: physicochemical; conditions: buffer; how it was run: as §2
[18] = Solubility at pH 7.3; assay type: physicochemical; conditions: buffer; how it was run: as §2

SMILES: CCCOc1ncc(C(C)=O)cc1-c1nc(O)c2nn(C3CN(C)C3)c(CCC)c2n1
Selectivity ratio [1]: 30
logD [2]: 1.5
IC50 [3]: 14.7 nM

SMILES: CCCOc1ncc(C(C)=O)cc1-c1nc(O)c2nn(C3CN(C(C)C)C3)c(CC)c2n1
Selectivity ratio [1]: 60

SMILES: CCCCOc1ncc(C(C)=O)cc1-c1nc(O)c2nn(C3CCN(C)CC3)c(CC)c2n1
Selectivity ratio [1]: 77

SMILES: CCCCOc1ncc(C(C)=O)cc1-c1nc2c(CC)n(C3CCN(C)CC3)nc2c(=O)[nH]1
IC50 [3]: 9.1 nM

SMILES: CCCOc1ncc(C(C)=O)cc1-c1nc(=O)c2nn(C3CNC3)c(CCC)c2[nH]1
Selectivity ratio [1]: 26
logD [2]: 0.6
IC50 [3]: 18.2 nM

SMILES: CCCOc1ncc(C(C)=O)cc1-c1nc2c(CC)n(C3CCN(CC)CC3)nc2c(=O)[nH]1
IC50 [3]: 13 nM

SMILES: CCCCOc1ncc(C(C)=O)cc1-c1nc2c(CC)n(C3CCN(CC)CC3)nc2c(=O)[nH]1
half-life [4]: > 2 h
Papp at 25 µM [5]: 53 ×10⁻⁶ cm/s
efflux ratio [6]: 1
solubility [7]: 1100 µg/mL (≈ 2360 µM)
half-life [8]: 6.7 h
Vd [9]: 22 L/kg
clearance [10]: 38 mL/min/kg
fraction unbound [11]: 0.4
IC50 [3]: 3.6 nM
logD (physchem): 1.8

SMILES: CCCc1nn(C)c2c(=O)[nH]c(-c3cc(C(C)=O)ccc3OCC)nc12
Papp at 25 µM [5]: 43 ×10⁻⁶ cm/s
efflux ratio [6]: 0.7
IC50 [3]: 17 nM

SMILES: CCCOc1ncc(C(C)=O)cc1-c1nc(=O)c2nn(C3CNC3)c(CC)c2[nH]1
Selectivity ratio [1]: 55

SMILES: CCCOc1ncc(C(C)=O)cc1-c1nc(O)c2nn(C3CN(C)C3)c(CC)c2n1
Selectivity ratio [1]: 69

SMILES: CCCCOc1ncc(C(C)=O)cc1-c1nc(O)c2nn(C3CN(C)C3)c(CC)c2n1
Selectivity ratio [1]: 43

SMILES: CCc1c2nc(-c3cc(S(=O)(=O)N4CCN(CC)CC4)cnc3OCCOC)[nH]c(=O)c2nn1Cc1ccccn1
bioavailability [16]: 45%
IC50 [3]: 1.3 nM

SMILES: CCCOc1ncc(C(C)=O)cc1-c1nc(O)c2nn(Cc3nccn3C)c(CC)c2n1
Selectivity ratio [1]: 58
IC50 [3]: 2.7 nM

SMILES: CCCCOc1ncc(C(C)=O)cc1-c1nc(O)c2nn(C3CN(CC)C3)c(CC)c2n1
Selectivity ratio [1]: 153

SMILES: CCCCOc1ncc(C(C)=O)cc1-c1nc2c(CC)n(C3CCNCC3)nc2c(=O)[nH]1
IC50 [3]: 18 nM

SMILES: CCCOc1ncc(C(C)=O)cc1-c1nc(O)c2nn(C3CCNCC3)c(CC)c2n1
Selectivity ratio [1]: 53

SMILES: CCc1c2nc(-c3cc(C(C)=O)cnc3OCC(C)C)[nH]c(=O)c2nn1C1CN(C)C1
IC50 [3]: 8.2 nM

SMILES: CCCCOc1ncc(C(C)=O)cc1-c1nc(O)c2nn(Cc3nccn3C)c(CC)c2n1
Selectivity ratio [1]: 142
half-life [4]: > 2 h
Papp at 25 µM [5]: 5 ×10⁻⁶ cm/s
efflux ratio [6]: 1.6
solubility [17]: 6 µg/mL (≈ 13.3 µM)
IC50 [3]: 0.9 nM
logD (physchem): 2.6

SMILES: CCc1c2nc(-c3cc(C(C)=O)cnc3OCCOC)nc(O)c2nn1CCN1CCOCC1
Selectivity ratio [1]: 58
IC50 [3]: 53 nM

SMILES: CCCCOc1ncc(C(C)=O)cc1-c1nc2c(CC)n(C3CNC3)nc2c(=O)[nH]1
IC50 [3]: 21 nM

SMILES: CCCOc1ncc(C(C)=O)cc1-c1nc2c(CC)n(C3CN(CC)C3)nc2c(=O)[nH]1
IC50 [3]: 7.1 nM

SMILES: CCCOc1ncc(C(C)=O)cc1-c1nc2c(CC)n(C3CCN(C)CC3)nc2c(=O)[nH]1
IC50 [3]: 12 nM

SMILES: CCCOc1ncc(C(C)=O)cc1-c1nc(O)c2nn(C3CCN(CC)CC3)c(CC)c2n1
Selectivity ratio [1]: 18

SMILES: CCCc1nn(C)c2c(=O)[nH]c(-c3cc(C(=O)CN4CCOCC4)ccc3OCC)nc12
Papp at 25 µM [5]: 33 ×10⁻⁶ cm/s
efflux ratio [6]: 0.8
IC50 [3]: 1.7 nM

SMILES: CCCOc1ncc(C(C)=O)cc1-c1nc2c(CC)n(C3CNC3)nc2c(=O)[nH]1
logD [2]: 0.3
IC50 [3]: 34 nM

SMILES: CCCOc1ncc(C(C)=O)cc1-c1nc2c(CC)n(C3CCNCC3)nc2c(=O)[nH]1
IC50 [3]: 7 nM

The next lines start with the values.

Selectivity ratio [1]: 84
SMILES: CCc1c2nc(-c3cc(C(C)=O)cnc3OCC(C)C)nc(O)c2nn1C1CN(C)C1

Selectivity ratio [1]: 61
SMILES: CCCOc1ncc(C(C)=O)cc1-c1nc(O)c2nn(C3CN(CC)C3)c(CC)c2n1

half-life [4]: 1.58 h
Papp at 25 µM [5]: 30 ×10⁻⁶ cm/s
efflux ratio [6]: 0.9
solubility [12]: 390 µg/mL (≈ 889 µM)
half-life [8]: 9 h
bioavailability [13]: 76%
Vd [9]: 13.4 L/kg
clearance [10]: 17.5 mL/min/kg
Tmax [14]: 1.4 h
fraction unbound [11]: 0.38
IC50 [3]: 5.5 nM
IC50 [15]: 5.5 nM
logD (physchem): 2.8
SMILES: CCCCOc1ncc(C(C)=O)cc1-c1nc2c(CC)n(C3CN(CC)C3)nc2c(=O)[nH]1

Selectivity ratio [1]: 350
SMILES: CCCCOc1ncc(C(C)=O)cc1-c1nc(O)c2nn(C3CCN(CC)CC3)c(CC)c2n1

Selectivity ratio [1]: 57
SMILES: CCCCOc1ncc(C(C)=O)cc1-c1nc(O)c2nn(C3CCNCC3)c(CC)c2n1

logD [2]: 1.2
IC50 [3]: 9.5 nM
SMILES: CCCOc1ncc(C(C)=O)cc1-c1nc2c(CC)n(C3CN(C)C3)nc2c(=O)[nH]1

IC50 [3]: 6.4 nM
SMILES: CCCCOc1ncc(C(C)=O)cc1-c1nc2c(CC)n(C3CN(C)C3)nc2c(=O)[nH]1

Selectivity ratio [1]: 37
SMILES: CCCOc1ncc(C(C)=O)cc1-c1nc(O)c2nn(C3CCN(C)CC3)c(CC)c2n1

half-life [4]: > 2 h
Papp at 25 µM [5]: 37 ×10⁻⁶ cm/s
solubility [18]: < 10 µg/mL
IC50 [3]: 2.6 nM
SMILES: CCCCOc1ncc(C(C)=O)cc1-c1nc2c(CC)n(CCN3CCOCC3)nc2c(=O)[nH]1

Selectivity ratio [1]: 29
SMILES: CCCCOc1ncc(C(C)=O)cc1-c1nc(O)c2nn(C3CNC3)c(CC)c2n1

half-life [4]: > 2 h
Papp at 25 µM [5]: 28 ×10⁻⁶ cm/s
efflux ratio [6]: 0.5
solubility [18]: 170 µg/mL (≈ 388 µM)
half-life [8]: 7.2 h
bioavailability [13]: 91%
Vd [9]: 7.8 L/kg
clearance [10]: 13 mL/min/kg
Tmax [14]: 1.9 h
fraction unbound [11]: 0.34
IC50 [3]: 5.2 nM
logD (physchem): 2.5
SMILES: CCCOc1ncc(C(C)=O)cc1-c1nc2c(CC)n(C3CN(C(C)C)C3)nc2c(=O)[nH]1
